Results: ChEMBL document CHEMBL2331438, “An efficient domino reaction in ionic liquid: synthesis and biological evaluation of some pyrano- and thiopyrano-fused heterocycles” (2013)
Values after ≈ are worked out from the molar mass of the structure shown.

Tests used:
[1] = system: Streptococcus pneumoniae; experiment: Antibacterial activity against Streptococcus pneumoniae MTCC 1936 after 24 hrs by broth microdilution method; format: functional; details: MTCC 1936, 24 h
[2] = system: Clostridium tetani; experiment: Antibacterial activity against Clostridium tetani MTCC 449 after 24 hrs by broth microdilution method; format: functional; details: MTCC 449, 24 h
[3] = system: Vibrio cholerae; experiment: Antibacterial activity against Vibrio cholerae MTCC 3906 after 24 hrs by broth microdilution method; format: functional; details: MTCC 3906, 24 h
[4] = system: Salmonella typhi; experiment: Antibacterial activity against Salmonella typhi MTCC 98 after 24 hrs by broth microdilution method; format: functional, Salmonella enterica subsp. enterica serovar Typhi; details: Salmonella enterica, MTCC 98, 24 h
[5] = system: Bacillus subtilis; experiment: Antibacterial activity against Bacillus subtilis MTCC 441 after 24 hrs by broth microdilution method; format: functional; details: MTCC 441, 24 h
[6] = system: Escherichia coli; experiment: Antibacterial activity against Escherichia coli MTCC 443 after 24 hrs by broth microdilution method; format: functional; details: MTCC 443, 24 h
[7] = Antioxidant activity assessed as ascorbic acid equivalent ferric ion reducing activity per 100 gram at 200 ug/ml by FRAP assay; format: functional
[8] = system: Candida albicans; experiment: Antifungal activity against Candida albicans MTCC 227 after 48 hrs by broth microdilution method; format: functional; details: MTCC 227, 48 h
[9] = system: Mycobacterium tuberculosis; experiment: Antimycobacterial activity against Mycobacterium tuberculosis H37Rv at 250 ug/ml; format: functional
How it was run: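 M. tuberculosis H37Rv tested on L.J. (Löwenstein–Jensen) medium.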

[10] = system: Aspergillus fumigatus; experiment: Antifungal activity against Aspergillus fumigatus MTCC 3008 after 48 hrs by broth microdilution method; format: functional; details: MTCC 3008, 48 h

| Structure (SMILES) | MIC [1] | MIC [2] | MIC [3] | MIC [4] | MIC [5] | MIC [6] | Activity [7] | MIC [8] | inhibition at 250 µg/mL [9] | MIC [10] |
| --- | --- | --- | --- | --- | --- | --- | --- | --- | --- | --- |
| CCn1cc(C(=O)O)c(=O)c2cc(F)c(N3CCNCC3)cc21 [NORFLOXACIN] | 10 µg/mL (≈ 31.3 µM) | 50 µg/mL (≈ 157 µM) | 10 µg/mL (≈ 31.3 µM) | 10 µg/mL (≈ 31.3 µM) | 100 µg/mL (≈ 313 µM) | 10 µg/mL (≈ 31.3 µM) |  |  |  |  |
| c1ccc(-c2nn(-c3ccccc3)c3c2[C@@H]2c4cc5ccccc5nc4SC[C@@H]2CO3)cc1 | 250 µg/mL (≈ 559 µM) | 250 µg/mL (≈ 559 µM) | 250 µg/mL (≈ 559 µM) | 250 µg/mL (≈ 559 µM) | 200 µg/mL (≈ 447 µM) | 100 µg/mL (≈ 223 µM) | 105 mmol | 500 µg/mL (≈ 1120 µM) | 40% | 250 µg/mL (≈ 559 µM) |
| Cc1nn(-c2ccccc2)c2c1[C@@H]1c3c(ccc4c(C)cc(=O)oc34)OC[C@@H]1CO2 | 250 µg/mL (≈ 624 µM) | 250 µg/mL (≈ 624 µM) | 250 µg/mL (≈ 624 µM) | 200 µg/mL (≈ 499 µM) | 500 µg/mL (≈ 1250 µM) | 250 µg/mL (≈ 624 µM) | 120 mmol | > 1000 µg/mL | 65% | > 1000 µg/mL |
| Cc1nn(-c2ccc([N+](=O)[O-])cc2)c2c1[C@@H]1c3c(ccc4c(C)cc(=O)oc34)OC[C@@H]1CO2 | 250 µg/mL (≈ 561 µM) | 250 µg/mL (≈ 561 µM) | 250 µg/mL (≈ 561 µM) | 200 µg/mL (≈ 449 µM) | 200 µg/mL (≈ 449 µM) | 125 µg/mL (≈ 281 µM) | 163 mmol | 1000 µg/mL (≈ 2250 µM) | 79% | 250 µg/mL (≈ 561 µM) |
| Cc1ccc(-n2nc(C)c3c2OC[C@H]2CSc4nc5c(C)cccc5cc4[C@@H]32)cc1 | 200 µg/mL (≈ 484 µM) | 250 µg/mL (≈ 605 µM) | 125 µg/mL (≈ 302 µM) | 125 µg/mL (≈ 302 µM) | 200 µg/mL (≈ 484 µM) | 100 µg/mL (≈ 242 µM) | 112 mmol | 1000 µg/mL (≈ 2420 µM) | 63% | 200 µg/mL (≈ 484 µM) |
| Cc1ccc(-n2nc(C)c3c2OC[C@H]2CSc4nc5ccccc5cc4[C@@H]32)cc1 | 62.5 µg/mL (≈ 156 µM) | 200 µg/mL (≈ 501 µM) | 200 µg/mL (≈ 501 µM) | 125 µg/mL (≈ 313 µM) | 200 µg/mL (≈ 501 µM) | 125 µg/mL (≈ 313 µM) | 121 mmol | 1000 µg/mL (≈ 2500 µM) | 33% | 1000 µg/mL (≈ 2500 µM) |
| Cc1nn(-c2ccc(Cl)c(Cl)c2)c2c1[C@@H]1c3cc4cccc(C)c4nc3SC[C@@H]1CO2 | 62.5 µg/mL (≈ 133 µM) | 250 µg/mL (≈ 534 µM) | 250 µg/mL (≈ 534 µM) | 250 µg/mL (≈ 534 µM) | 200 µg/mL (≈ 427 µM) | 250 µg/mL (≈ 534 µM) | 61.7 mmol | 500 µg/mL (≈ 1070 µM) | 38% | 1000 µg/mL (≈ 2130 µM) |
| Cc1nn(-c2ccccc2Cl)c2c1[C@@H]1c3c(ccc4c(C)cc(=O)oc34)OC[C@@H]1CO2 | 100 µg/mL (≈ 230 µM) | 200 µg/mL (≈ 460 µM) | 250 µg/mL (≈ 575 µM) | 100 µg/mL (≈ 230 µM) | 62.5 µg/mL (≈ 144 µM) | 125 µg/mL (≈ 287 µM) | 200 mmol | 1000 µg/mL (≈ 2300 µM) | 30% | > 1000 µg/mL |
| Cc1cc(=O)oc2c3c(ccc12)OC[C@H]1[C@@H]3c2c(-c3ccccc3)nn(-c3ccccc3)c2OC1(C)C | 125 µg/mL (≈ 255 µM) | 100 µg/mL (≈ 204 µM) | 125 µg/mL (≈ 255 µM) | 100 µg/mL (≈ 204 µM) | 200 µg/mL (≈ 408 µM) | 125 µg/mL (≈ 255 µM) | 160 mmol | 1000 µg/mL (≈ 2040 µM) | 80% | > 1000 µg/mL |
| Cc1nn(-c2cc(Cl)ccc2Cl)c2c1[C@@H]1c3c(ccc4c(C)cc(=O)oc34)OC[C@@H]1CO2 | 200 µg/mL (≈ 426 µM) | 250 µg/mL (≈ 533 µM) | 100 µg/mL (≈ 213 µM) | 250 µg/mL (≈ 533 µM) | 200 µg/mL (≈ 426 µM) | 125 µg/mL (≈ 266 µM) | 184 mmol | 250 µg/mL (≈ 533 µM) | 28% | > 1000 µg/mL |
| Cc1nn(-c2cccc(Cl)c2)c2c1[C@@H]1c3c(ccc4c(C)cc(=O)oc34)OC[C@@H]1C(C)(C)O2 | 62.5 µg/mL (≈ 135 µM) | 200 µg/mL (≈ 432 µM) | 250 µg/mL (≈ 540 µM) | 200 µg/mL (≈ 432 µM) | 200 µg/mL (≈ 432 µM) | 200 µg/mL (≈ 432 µM) | 225 mmol | 500 µg/mL (≈ 1080 µM) | 29% | 1000 µg/mL (≈ 2160 µM) |
| Cc1nn(-c2cc(Cl)ccc2Cl)c2c1[C@@H]1c3cc4ccccc4nc3SC[C@@H]1CO2 | 200 µg/mL (≈ 440 µM) |  |  |  | 100 µg/mL (≈ 220 µM) | 250 µg/mL (≈ 550 µM) | 158 mmol | 500 µg/mL (≈ 1100 µM) |  | > 1000 µg/mL |
| Cc1nn(-c2ccccc2Cl)c2c1[C@@H]1c3cc4cccc(C)c4nc3SC[C@@H]1CO2 | 100 µg/mL (≈ 230 µM) | 125 µg/mL (≈ 288 µM) | 200 µg/mL (≈ 461 µM) | 250 µg/mL (≈ 576 µM) | 125 µg/mL (≈ 288 µM) | 250 µg/mL (≈ 576 µM) | 147 mmol | 500 µg/mL (≈ 1150 µM) | 29% | 250 µg/mL (≈ 576 µM) |
| Cc1nn(-c2cc(Cl)ccc2Cl)c2c1[C@@H]1c3c(ccc4c(C)cc(=O)oc34)OC[C@@H]1C(C)(C)O2 | 100 µg/mL (≈ 201 µM) |  |  |  | 100 µg/mL (≈ 201 µM) | 100 µg/mL (≈ 201 µM) | 187 mmol | 500 µg/mL (≈ 1010 µM) |  | 500 µg/mL (≈ 1010 µM) |
| O=C(O)c1cn(C2CC2)c2cc(N3CCNCC3)c(F)cc2c1=O [CIPROFLOXACIN] | 50 µg/mL (≈ 151 µM) |  | 25 µg/mL (≈ 75.4 µM) | 25 µg/mL (≈ 75.4 µM) |  | 25 µg/mL (≈ 75.4 µM) |  |  |  |  |
